# Experimental data published in PubChem BioAssay AID1325 (NMMLSC, 2008).
# The campaign covered roughly 190,000 compounds. About 200 (0.11%) were called active.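 The calls were made as follows: active = inhibition above 80%; inactive = the rest.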 The entries come from a sample that favours actives as a whole.
# Target: Broad substrate specificity ATP-binding cassette transporter ABCG2 (Homo sapiens) (UniProt Q9UNQ0)
# Assay: ABCG2 efflux pump inhibitors, primary screen, multiplex with ABCB1, IgMXP3 cells, flow cytometry (AID 1325);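 also: 0% = DMSO and 100% = nicardipine control wells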
# Settings: JC-1 efflux, at 6.6 µM, stronger effect = higher value
# Procedure, shortened: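 Read-out basis: Efflux inhibition in percent versus controls | Test system: ABCG2 IgMXP3 and barcoded ABCB1 CCRF-Adr cell mix | Quantity: 3 million cells/mL in well | Schedule: 10 min at 25 °C | Control set: Nicardipine as high control, DMSO as low control | Reagent: JC-1 as fluorescent efflux pump substrate | Signal: Flow cytometry of retained JC-1 fluorescence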
# Chain of Broad substrate specificity ATP-binding cassette transporter ABCG2 (Homo sapiens) (Q9UNQ0 whole entry, looked up): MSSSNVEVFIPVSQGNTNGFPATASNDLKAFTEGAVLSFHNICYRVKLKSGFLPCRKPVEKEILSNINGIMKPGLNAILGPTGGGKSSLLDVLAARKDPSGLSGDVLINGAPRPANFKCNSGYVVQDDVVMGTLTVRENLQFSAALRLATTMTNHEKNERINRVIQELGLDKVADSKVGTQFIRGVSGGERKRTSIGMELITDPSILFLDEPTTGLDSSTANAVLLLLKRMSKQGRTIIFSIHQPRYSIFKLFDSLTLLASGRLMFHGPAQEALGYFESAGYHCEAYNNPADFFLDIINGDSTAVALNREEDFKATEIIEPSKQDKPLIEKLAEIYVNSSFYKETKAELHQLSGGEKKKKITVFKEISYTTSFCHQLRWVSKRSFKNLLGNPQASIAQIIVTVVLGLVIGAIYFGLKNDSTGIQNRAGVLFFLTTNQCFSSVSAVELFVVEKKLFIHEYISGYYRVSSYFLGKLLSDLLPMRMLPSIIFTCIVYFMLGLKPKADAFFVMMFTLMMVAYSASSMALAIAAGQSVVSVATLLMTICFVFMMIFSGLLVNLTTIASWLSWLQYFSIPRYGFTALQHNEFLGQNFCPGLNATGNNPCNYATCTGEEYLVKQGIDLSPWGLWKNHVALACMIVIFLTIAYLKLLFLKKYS
row,Compound,inhibition
1,COc1cc(N2C(=O)c3ccccc3C2=O)c(Cl)cc1C(=O)OCC(=O)N1CCOCC1,2.21% (inactive)
2,O=C(NCCN1CCOCC1)Nc1cccc(Cl)c1,4.87% (inactive)
3,COc1ccc(-n2c(C)cc(C(=O)COC(=O)c3cc(OC)c(OC)cc3NC(=O)c3cccs3)c2C)cc1,91.7% (active)
4,CNC(=O)c1ccsc1NC(=O)c1ccc(S(=O)(=O)N2CCc3ccccc32)cc1,0.15% (inactive)
5,C/C(=N\Nc1ncc(Cl)cc1Cl)c1ccc(S(=O)(=O)NCc2ccco2)cc1,81.6% (active)
6,O=C(Cc1c[nH]c2ccccc12)N/N=C/c1cccc(F)c1,88.7% (active)
7,CC(C)CCN1C(=O)c2ccc(C(=O)Nc3cccc(S(N)(=O)=O)c3)cc2C1=O,-4.62% (inactive)
8,CCN1CCN(C(=O)CN(C)S(=O)(=O)c2ccc3ccccc3c2)CC1,0.1% (inactive)
9,Cc1nn(CC(=O)Nc2ccc3c(c2)OCO3)c(C)c1[N+](=O)[O-],11.5% (inactive)
10,COc1ccccc1NC(=S)N1CCC(NC(=O)C23CC4CC(CC(C4)C2)C3)CC1,-0.01% (inactive)
11,COc1cccc(NC(=O)CC(c2ccc(OC(C)C)cc2)c2ccccc2OC)c1 (stereo unspecified),10.9% (inactive)
12,C=CCn1c(-c2sc(-c3ccccc3)nc2C)n[nH]c1=S,1.76% (inactive)
13,Cc1ccc(NC(=S)N(CCN(C)C)Cc2cccs2)cc1C,-0.22% (inactive)
14,CCOc1ccc(-n2cnnn2)cc1S(=O)(=O)N1CCC(C)CC1C (stereo unspecified),0.53% (inactive)
15,O=C(Cc1ccc(F)cc1)N/N=C/c1ccc2c(c1)OCO2,10.1% (inactive)
16,O=C(Oc1cccc(N2C(=O)C3C4c5ccccc5C(c5ccccc54)C3C2=O)c1)c1ccco1 (stereo unspecified),0.99% (inactive)
17,Cc1ccc2c(c1)C(O)(CC(=O)c1cccc(-n3cccc3)c1)C(=O)N2 (stereo unspecified),16.3% (inactive)
18,COc1cc(NC(=O)c2cccnc2SC)cc(OC)c1,11.7% (inactive)
19,Brc1ccc(-c2csc(N/N=C/c3cccnc3)n2)cc1,-0.01% (inactive)
20,CCCCc1ccc(S(N)(=O)=O)cc1,3.23% (inactive)
21,CCC(CC)c1nnc(NC(=O)c2nn(C)c(=O)c3ccccc23)s1,6.7% (inactive)

row,Compound,inhibition
1,Cc1nnsc1C(=O)Nc1cccc(Cl)c1C,10.7% (inactive)
2,CC(=O)c1ccc(NC(=O)Nc2ccc([N+](=O)[O-])cc2C)cc1,28.4% (inactive)
3,COc1ccc(OCCNS(=O)(=O)Cc2ccccc2)cc1,2.18% (inactive)
4,CCOC(=O)CNc1nc2ccccc2n2c(C)nnc12,4.58% (inactive)
5,CCC(C(=O)OCC(=O)Nc1ccccc1-c1ccccc1)c1ccccc1 (stereo unspecified),3.04% (inactive)
6,CC(C)(C)n1nc2c(c1NC(=O)c1cc3ccccc3o1)CSC2,0.23% (inactive)
7,COCCNC(=O)CCCn1c(=O)c2ccccc2n(Cc2cccc([N+](=O)[O-])c2)c1=O,3.38% (inactive)
8,O=C(c1cncc(Br)c1)N1CCN(c2ccc([N+](=O)[O-])cc2)CC1,34.2% (inactive)
9,C/C(N)=C(/C#N)C(=O)COC(=O)C1CCN(C(=O)c2ccc(Cl)cc2)CC1,6.63% (inactive)
10,Cc1ccc(OCc2nnc(SC3CCc4ccccc4C3=O)n2C)cc1 (stereo unspecified),1.34% (inactive)
11,CCn1nc(C)c(/C=N/NC(=O)Cc2ccc(Cl)cc2)c1C,9.46% (inactive)
12,Cc1ccc(S(=O)(=O)NCCc2nnc3ccc(SCc4cccnc4)nn23)cc1,0.68% (inactive)
13,Cc1cc(OC(=O)c2ccccc2Cl)ccc1N1C(=O)CCC1=O,21.3% (inactive)
14,CCSc1sc(CC)cc1C=O,3.95% (inactive)
15,O=C(/C=C/c1cccc([N+](=O)[O-])c1)NCCSCc1ccco1,51.1% (inactive)
16,COc1ccccc1NC(=O)/C=C/C(=O)O,3.21% (inactive)
17,COc1ccc(-c2cn(-c3ccc(OC)cc3)c(=S)[nH]2)cc1,6.92% (inactive)
18,CC(Sc1nc2cc(Cl)ccc2s1)C(=O)Nc1ccc2c(c1)OCO2 (stereo unspecified),0% (inactive)
19,C#CCOCCOCCOCCNc1nc(N2CCN(C(=O)[C@H](Cc3ccc(O)cc3)n3cc(C(N)CC(C)C)nn3)CC2)nc(N2CCN(C(=O)[C@H](CCC(=O)O)n3cc(C(N)[C@H](C)CC)nn3)CC2)n1 (stereo partly specified),-1.91% (inactive)
20,C=CCC1(CC=C)CCCN1C(=O)CC1C(=O)NCCN1Cc1ccccc1OC (stereo unspecified),4.22% (inactive)
21,Cc1c(Cl)cccc1NC(=S)N(Cc1ccccc1)Cc1cccnc1,3.04% (inactive)

row,Compound,inhibition
1,Cc1cc(C)c2[nH]c(=O)c(CN(Cc3ccccc3)C(=S)NCCCN(C)C)cc2c1,54.5% (inactive)
2,CCN(C(=O)CSc1nnc2ccccn12)C1CCS(=O)(=O)C1 (stereo unspecified),6.4% (inactive)
3,COc1ccc(C(=O)Nc2ccc(-n3nncc3C(C)(C)C)cc2)cc1,1.71% (inactive)
4,Cc1ccc(SCCC(=O)NC(C(C)C)C(C)C)cc1,29.5% (inactive)
5,COc1ccc(Cl)cc1N(CC(=O)N/N=C/c1ccc(OCC(N)=O)cc1)S(C)(=O)=O,8.83% (inactive)
6,C[N+]1(CC(O)COc2ccccc2)CCN(C(=O)c2ccc([N+](=O)[O-])cc2)CC1 (stereo unspecified),4.9% (inactive)
7,CC(=O)N1CCc2cc(Br)cc(S(=O)(=O)CCC(=O)Nc3c(C)n(C)n(-c4ccccc4)c3=O)c21,-0.95% (inactive)
8,Cc1ccc2sc(NNC(=O)c3ccc4c(c3)OCCO4)nc2c1C,0% (inactive)
9,Cc1ccc(OCC(=O)NNC(=S)NCc2ccccc2)cc1,-1.33% (inactive)
10,C=CCc1cccc2cc(C(=O)Nc3ccc(NC(C)=O)cc3)c(=O)oc12,0.59% (inactive)
11,O=C(NC1CCN(Cc2ccccc2)CC1)c1cc(Br)c(Br)[nH]1,4.52% (inactive)
12,COc1ccc(C)cc1NC(=S)Nc1ccccc1SC,0.21% (inactive)
13,COc1cccc(NC(=O)c2ccc(Cn3cc([N+](=O)[O-])cn3)o2)c1,89.2% (active)
14,O=C(NNC1=NCCC1)c1cccc(S(=O)(=O)N2CCCCC2)c1,-6.82% (inactive)
15,O=C1NC(c2ccc(-c3ccccc3[N+](=O)[O-])o2)C(C(=O)c2ccc(Cl)cc2)C(O)(C(F)(F)F)N1 (stereo unspecified),14.6% (inactive)
16,CN1C(=O)/C(=C/C=C2\SCCN2C)OC1=S,-0.91% (inactive)
17,CC1(C)CC(=O)c2c(n(S(=O)(=O)c3ccccc3)c3ccc(NS(=O)(=O)c4ccccc4)cc23)C1,-0.92% (inactive)
18,CCc1nnc(NC(=O)Cc2cccs2)s1,-0.23% (inactive)
19,S=C(c1ccc(-c2ccccc2)o1)N1CCCCC1,1.68% (inactive)
